The test system of one experiment is KB. Put plainly: Cytotoxicity against human KB cells after 72 hrs by SRB assay. The format is functional. To be noted: read-out: ED50 (the source's name). Put shortly:
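KB-3 cells grown in DMEM with 10% FBS at 37 °C and 5% CO₂ to 60–70% confluence, then used 1 day after a medium change. Samples were dissolved in DMSO and serially diluted in 10% aqueous DMSO. 5×10⁴ cells were exposed for 72 h at 37 °C, then TCA-fixed, stained with 0.4% SRB and read at 515 nm. Zero-day control was subtracted and values expressed relative to solvent control; ED50 by nonlinear regression.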
On the technique in general: In SRB staining, fixed cells bind dye roughly in proportion to their protein.

In experiment [1] the test system is Plasmodium falciparum. Kind of experiment: Antiplasmodial activity against chloroquine-sensitive Plasmodium falciparum D6 infected human erythrocytes as [3H]hypoxanthine uptake after 24 hrs. Format: functional, organism-based. Put shortly: (§1)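 P. falciparum (D6, W2) cultured in type A+ human erythrocytes, RPMI-1640 with NaHCO3, HEPES and 10% heat-inactivated human plasma, 37 °C under 5% O2/5% CO2/90% N2. Infected red cells at 0.5-1.0% parasitemia, 1.0% hematocrit exposed to compound, duplicate seven-point series, 24 h; then 0.5 μCi [3H]hypoxanthine per well for 18 h more. Filter harvest, scintillation counting; IC50 by nonlinear regression versus zero-drug controls.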

The nature of experiment [2]: Selectivity index, ratio of ED50 for human KB cells to IC50 for […] Plasmodium falciparum D6. The format is functional.
The subject of experiment [3] is Plasmodium falciparum. Kind of experiment: Antiplasmodial activity against chloroquine-resistant Plasmodium falciparum W2 infected human erythrocytes as [3H]hypoxanthine uptake after 24 hrs. The format is functional, organism-based. The gist of the method:
as §1

A short description of experiment [4]: Selectivity index, ratio of ED50 for human KB cells to IC50 for chloroquine-resistant Plasmodium falciparum W2. The format is functional.

Consider `COc1cc2c3cc1Oc1cc(ccc1O)C[C@@H]1c4c(cc(OC)c(O)c4Oc4ccc(cc4)C[C@@H]3N(C)CC2)CC[N+]1(C)C.[Cl-]`, for which the EC50 in the experiment with KB is greater than 32800 nM. In addition, the half-inhibitory concentration (IC50) – broadly, the concentration that inhibits the measured activity by half – is 15300 nM in the experiment on Plasmodium falciparum [1] and greater than 16400 nM with Plasmodium falciparum [3]. Further, the “Selectivity Index” value is recorded as greater than 2.1 in experiment [2] and 2 in experiment [4].

On to `COc1ccc2cc1Oc1cc3c(cc1OC)CCN=C3Cc1ccc(cc1)COc1c(OC)cc3c(c1O)[C@H](C2)N(C)CC3`, for which, in the experiment with KB, the EC50 is greater than 33800 nM. For the same compound, the results for the 50% inhibitory concentration (IC50) in the experiment with Plasmodium falciparum [1] and with Plasmodium falciparum [3] were 346 nM and 169 nM, respectively. For the same compound, the “Selectivity Index” value is recorded as greater than 98 in experiment [2] and greater than 200 in experiment [4].

`COc1cc2c3c(c1O)Oc1cc4c(cc1O)CCN(C)[C@H]4Cc1ccc(O)c(c1)Oc1ccc(cc1)C[C@@H]2NCC3`: in the experiment with KB, the EC50 turned out to be 17800 nM. The IC50 with Plasmodium falciparum [1] turned out to be 883 nM; with Plasmodium falciparum [3] it was 1590 nM. Also, the “Selectivity Index” value in experiment [2] is 20; in experiment [4] it was 11.

Regarding `COc1ccc2cc1Oc1cc3c(cc1OC)CCN[C@@H]3Cc1ccc(cc1)Oc1c3c(cc4c1[C@@H](C2)N(C)CC4)OCO3`, the EC50 in the experiment on KB came to 14400 nM. Besides, the IC50 with Plasmodium falciparum [1] turned out to be 530 nM; in the experiment on Plasmodium falciparum [3] it was 676 nM. Also, the figures for the “Selectivity Index” value in experiment [2] and in experiment [4] were 27.1 and 21.2, respectively.

On to `COc1ccc2cc1Oc1cc3c(cc1OC)CCN(C(C)=O)[C@H]3Cc1ccc(cc1)Oc1c3c(cc4c1[C@H](C2)N(C)CC4)OCO3`, for which the EC50 in the experiment with KB came to 8360 nM. In addition, the IC50 in the experiment with Plasmodium falciparum [1] came to 2320 nM; in the experiment with Plasmodium falciparum [3], 1200 nM. The “Selectivity Index” value is listed as 3.6 in experiment [2] and 7 in experiment [4].

`COc1ccc2cc1Oc1cc3c(cc1OC)CCN(C)[C@@H]3Cc1ccc(cc1)Oc1c(O)c(OC)cc3c1[C@@H](C2)N(C)CC3`: the EC50 in the experiment with KB came to 7700 nM. Besides, the IC50 amounted to 128 nM with Plasmodium falciparum [1] and 387 nM in the experiment with Plasmodium falciparum [3]. In addition, the results for the “Selectivity Index” value in experiment [2] and in experiment [4] were 60 and 20, respectively.

`COc1ccc2cc1Oc1cc3c(nccc3cc1OC)Cc1ccc(cc1)COc1c(OC)cc3c(c1O)[C@H](C2)N(C)CC3`: the EC50 in the experiment on KB was found to be 14700 nM. The IC50 in the experiment on Plasmodium falciparum [1] amounted to 115 nM; with Plasmodium falciparum [3] it was 66 nM. The “Selectivity Index” value in experiment [2] is 130; in experiment [4], 220.

Regarding `COc1cc2ccnc3c2cc1Oc1cc(ccc1O)C[C@H]1c2c(cc(OC)c(c2O)OCc2ccc(cc2)C3)CCN1C`, the EC50 with KB is greater than 33900 nM. Further, the IC50 in the experiment with Plasmodium falciparum [1] was 110 nM; with Plasmodium falciparum [3], 59 nM. The “Selectivity Index” value in experiment [2] was greater than 310; in experiment [4] it was greater than 580.

On to `COc1ccc2cc1Oc1cc3c(cc1OC)CCN[C@H]3Cc1ccc(cc1)Oc1c3c(cc4c1[C@@H](C2)N(C)CC4)OCO3`, for which the EC50 in the experiment on KB was determined as 8800 nM. The IC50 was 1270 nM with Plasmodium falciparum [1] and 662 nM with Plasmodium falciparum [3]. Further, the “Selectivity Index” value in experiment [2] is reported as 7.5; in experiment [4] it was 13.3.

With `COc1cc2c3cc1Oc1cc(ccc1O)C[C@H]1c4c(cc(OC)c(c4O)OCc4ccc(cc4)CC3NCC2)CCN1C` (stereo not given in full), the EC50 with KB was 8580 nM. Also, the results for the IC50 with Plasmodium falciparum [1] and with Plasmodium falciparum [3] were 348 nM and 199 nM, respectively. Moreover, the “Selectivity Index” value came to 24.6 in experiment [2] and 43.2 in experiment [4].

`COc1ccc2cc1Oc1cc3c(cc1OC)CCN=C3Cc1ccc(cc1)Oc1c3c(cc4c1[C@@H](C2)N(C)CC4)OCO3`: the EC50 in the experiment with KB was greater than 33900 nM. Besides, the IC50 with Plasmodium falciparum [1] was 4980 nM; with Plasmodium falciparum [3], 2100 nM. For the same compound, the “Selectivity Index” value was greater than 6.8 in experiment [2] and greater than 16.1 in experiment [4].

Turning to `COc1ccc2cc1Oc1ccc(cc1)C[C@H]1c3c(cc(OC)c(OC)c3Oc3c4c(cc(OC)c3OC)[C@H](C2)N(C)CC4)CCN1C`, the EC50 with KB turned out to be 8400 nM. Further, the IC50 in the experiment with Plasmodium falciparum [1] came out at 224 nM; with Plasmodium falciparum [3], 110 nM. Besides, the “Selectivity Index” value was 37.7 in experiment [2] and 76.4 in experiment [4].

Consider `COc1cc2c3cc1Oc1cc(ccc1O)C[C@@H]1c4c(cc5c(c4Oc4ccc(cc4)C[C@@H]3N(C(C)=O)CC2)OCO5)CCN1C`, for which the EC50 in the experiment with KB stood at 8870 nM. The results for the IC50 with Plasmodium falciparum [1] and in the experiment with Plasmodium falciparum [3] were 6890 nM and 4030 nM, respectively. Also, the “Selectivity Index” value in experiment [2] stood at 1.3; in experiment [4], 2.2.

On to `C[C@@H]1CC[C@H]2[C@@H](C)C(=O)O[C@@H]3O[C@@]4(C)CC[C@@H]1[C@]32OO4` [ARTEMISININ], for which the EC50 in the experiment on KB was greater than 70900 nM. Also, the IC50 with Plasmodium falciparum [1] stood at 15.1 nM; in the experiment with Plasmodium falciparum [3], 14.6 nM. Besides, the “Selectivity Index” value in experiment [2] is given as greater than 4680; in experiment [4], greater than 4860.

`COc1cc2c3cc1Oc1c(OC)c(OC)cc4c1[C@@H](Cc1ccc(O)c(c1)Oc1ccc(cc1)C[C@@H]3N(C)CC2)N(C)CC4` [BERBAMINE]: in the experiment with KB, the EC50 turned out to be 9210 nM. In addition, the IC50 with Plasmodium falciparum [1] is 128 nM; in the experiment on Plasmodium falciparum [3], 313 nM. Also, the “Selectivity Index” value turned out to be 72 in experiment [2] and 29 in experiment [4].

For the compound `COc1ccc2cc1Oc1ccc(cc1)C[C@H]1c3c(cc4c(c3Oc3cc5c(cc3OC)CCN(C)[C@@H]5C2)OCO4)CCN1C` [CEPHARANTHINE], the EC50 in the experiment with KB came to 9700 nM. The IC50 was 231 nM with Plasmodium falciparum [1] and 478 nM in the experiment with Plasmodium falciparum [3]. In addition, the figures for the “Selectivity Index” value in experiment [2] and in experiment [4] were 42 and 20, respectively.

For the compound `COc1ccc2cc1Oc1ccc(cc1)C[C@H]1c3cc(c(OC)cc3CCN1C)Oc1c(OC)c(OC)cc3c1[C@H](C2)N(C)CC3` [FANCHININ], in the experiment on KB, the EC50 stood at 5800 nM. Besides, the IC50 in the experiment with Plasmodium falciparum [1] worked out at 288 nM; in the experiment with Plasmodium falciparum [3] it was 257 nM. Also, the “Selectivity Index” value in experiment [2] turned out to be 20; in experiment [4], 22.

For the compound `COc1ccc2cc1Oc1ccc(cc1)C[C@H]1c3cc(c(OC)cc3CCN1C)Oc1c(O)c(OC)cc3c1[C@H](C2)N(C)CC3` [FANGCHINOLINE], the EC50 with KB is 9210 nM. The IC50 with Plasmodium falciparum [1] is 179 nM; in the experiment with Plasmodium falciparum [3], 306 nM. In addition, the “Selectivity Index” value amounted to 51 in experiment [2] and 30 in experiment [4].

Take `COc1ccc2cc1Oc1ccc(cc1)C[C@H]1c3c(cc(OC)c(O)c3Oc3cc4c(cc3OC)CCN(C)[C@@H]4C2)CCN1C` [HOMOAROMOLINE]: the EC50 with KB amounted to 10400 nM. Also, the IC50 was 173 nM with Plasmodium falciparum [1] and 474 nM with Plasmodium falciparum [3]. Moreover, the “Selectivity Index” value came to 60 in experiment [2] and 22 in experiment [4].

For the compound `COc1ccc2cc1Oc1ccc(cc1)C[C@H]1c3c(cc(OC)c4c3Oc3cc5c(cc3O4)CCN(C)[C@H]5C2)CCN1C` [ISOTRILOBINE], the EC50 in the experiment with KB worked out at 24000 nM. The IC50 in the experiment with Plasmodium falciparum [1] came to 388 nM; in the experiment with Plasmodium falciparum [3] it was 788 nM. Besides, the “Selectivity Index” value in experiment [2] amounted to 62; in experiment [4], 30.

`COc1cc2c(cc1O)[C@H](Cc1ccc(OC)c(Oc3ccc(C[C@H]4c5cc(OC)c(OC)cc5CCN4C)cc3)c1)N(C)CC2` [NEOTHALIBRINE]: the EC50 in the experiment with KB was determined as 10100 nM. The IC50 with Plasmodium falciparum [1] amounted to 47 nM; in the experiment on Plasmodium falciparum [3], 135 nM. The “Selectivity Index” value amounted to 215 in experiment [2] and 75 in experiment [4].

On to `COc1ccc2cc1Oc1ccc(cc1)C[C@H]1c3c(cc(OC)c(OC)c3Oc3cc4c(cc3OC)CCN(C)[C@@H]4C2)CCN1C` [OBABERINE], for which the EC50 in the experiment on KB was 13800 nM. For the same compound, the values for the IC50 in the experiment on Plasmodium falciparum [1] and in the experiment with Plasmodium falciparum [3] were 371 nM and 347 nM, respectively. Also, the “Selectivity Index” value came out at 37 in experiment [2] and 40 in experiment [4].

In the case of `COc1cc2c3cc1Oc1c(O)c(OC)cc4c1[C@@H](Cc1ccc(O)c(c1)Oc1ccc(cc1)C[C@@H]3N(C)CC2)N(C)CC4` [OBAMEGINE], the EC50 in the experiment with KB turned out to be 14100 nM. For the same compound, the IC50 came out at 354 nM in the experiment on Plasmodium falciparum [1] and 825 nM in the experiment on Plasmodium falciparum [3]. For the same compound, the “Selectivity Index” value is reported as 40 in experiment [2] and 17 in experiment [4].

As to `COc1ccc2cc1Oc1ccc(cc1)C[C@@H]1c3cc(c(OC)cc3CCN1C)Oc1c(OC)c(OC)cc3c1[C@@H](C2)N(C)CC3` [PHAEANTHINE], the EC50 in the experiment with KB came out at 10800 nM. Besides, the IC50 is 305 nM in the experiment with Plasmodium falciparum [1] and 498 nM in the experiment on Plasmodium falciparum [3]. For the same compound, the “Selectivity Index” value in experiment [2] was 35; in experiment [4], 22.

In the case of `C=C[C@H]1CN2CC[C@H]1C[C@H]2[C@H](O)c1ccnc2ccc(OC)cc12` [QUININE], in the experiment with KB, the EC50 was greater than 55400 nM. The IC50 amounted to 23.4 nM with Plasmodium falciparum [1] and 250 nM with Plasmodium falciparum [3]. In addition, the “Selectivity Index” value was greater than 285 in experiment [2] and greater than 222 in experiment [4].

Regarding `COc1ccc2cc1Oc1ccc(cc1)C[C@@H]1NCCc3cc(OC)c4c(c31)Oc1cc3c(cc1O4)CCN(C)[C@H]3C2` [TRILOBINE], the EC50 in the experiment on KB is 8300 nM. Also, the IC50 in the experiment with Plasmodium falciparum [1] amounted to 169 nM; in the experiment on Plasmodium falciparum [3], 451 nM. In addition, the “Selectivity Index” value in experiment [2] turned out to be 49; in experiment [4], 19.

The record behind these values is ChEMBL document CHEMBL1157985, “Antiplasmodial and cytotoxic activity of natural bisbenzylisoquinoline alkaloids” (J Nat Prod, 1999).
